Experimental data reported in paper PMC6779328 (Bioorganic & medicinal chemistry, 2019).
Values after ≈ are worked out from the molar mass of the structure shown.

Columns and labels:
[1] = tested on: MRSA-252; assay: MIC, MRSA-252; assay type: cell-based, Staphylococcus aureus
[2] = tested on: HeLa cells; assay: HeLa growth inhibition; assay type: cell-based, human
[3] = tested on: E.faecium 28977; assay: MIC, E.faecium 28977; assay type: cell-based
[4] = tested on: E.faecium HM-460; assay: MIC, E.faecium HM-460; assay type: cell-based
[5] = tested on: MRSA ATCC BAA-44; assay: MIC by broth microdilution, MRSA BAA-44; assay type: cell-based, Staphylococcus aureus; settings: MRSA BAA-44, compound alone
[6] = tested on: B.subtilis NR-607; assay: MIC, B.subtilis NR-607; assay type: cell-based
[7] = tested on: MSSA; assay: MIC, MSSA; assay type: cell-based, S. aureus
[8] = tested on: MRSA ATCC BAA-44; assay: Minimum re-sensitizing concentration; assay type: cell-based, Staphylococcus aureus; settings: MRSA BAA-44, cefazolin
How it was run: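 MRSA ATCC BAA-44. The test compound was combined with cefazolin, and the minimum resensitizing concentration (MRC) was reported in μg/mL. MIC alone was determined by standard CLSI broth microdilution. MIC and MRC values were confirmed in triplicate. RMA activity was expressed as the ratio MIC/MRC.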

[9] = Staphylococcus aureus, ATCCBAA44|BAA44|MRSA

“1-((6-chloro-2-(6-chlorobenzo[d]thiazol-2-yl)-2,3,4,9-tetrahydro-1H-pyrido[3,4-b]indol-4-yl)methyl)guanidine hydrochloride [12g]” was tested, and the MIC [1] was 2 µg/mL, the GI50 ([2]; 24 h) was 14.1 µg/mL and the MIC [3] was 2 µg/mL. The MIC [4] was 4 µg/mL, the MIC [5] was 2 µg/mL and the MIC [6] was 2 µg/mL. The MIC [7] was 0.5 µg/mL.
With “6-Chloro-N-[3-(trifluoromethyl)phenyl]-1,3,4,9-tetrahydro-2H-pyrido[3,4-b]indole-2-carbothioamide [5c]” the MIC [5] was 2 µg/mL.
For Nc1cc(Cl)c2nc(N3CCc4c([nH]c5ccc(Cl)cc45)C3)sc2c1 [4ad, 4-Chloro-2-(6-chloro-1,3,4,9-tetrahydro-2H-pyrido[3,4-b]indol-2-yl)-1,3-benzothiazol-6-amine], the “RMA activity (in words)” value [8] was “good RMA activities”.
Cl.NCC(=O)Nc1cc(Cl)c2nc(N3CCc4c([nH]c5ccc(Cl)cc45)C3)sc2c1 [4ae, 2-amino-N-(4-chloro-2-(6-chloro-1,3,4,9-tetrahydro-2H-pyrido[3,4-b]indol-2-yl)benzo[d]thiazol-6-yl)acetamide hydrochloride] was tested, and the “antibacterial activity, MIC (in words)” value [5] was “excellent MICs”.
With FC(F)(F)c1cccc2sc(N3CCc4c([nH]c5ccc(Cl)cc45)C3)nc12 [4af, 6-Chloro-2-[4-(trifluoromethyl)-1,3-benzothiazol-2-yl]-2,3,4,9-tetrahydro-1H-pyrido[3,4-b]indole] the “RMA activity (in words)” value [8] was “good RMA activities” and the “GI50 worse than R^9-Cl analog 4w” value [2] was 3 fold.
In the case of CNc1cc(C(F)(F)F)c2nc(N3CCc4c([nH]c5ccc(Cl)cc45)C3)sc2c1 [4ai, 2-(6-Chloro-1,3,4,9-tetrahydro-2H-pyrido[3,4-b]indol-2-yl)-N-methyl-4-(trifluoromethyl)-1,3-benzothiazol-6-amine], the “RMA activity (in words)” value [8] is reported as “good RMA activities”.
For Cl.NCCNc1cc(C(F)(F)F)c2nc(N3CCc4c([nH]c5ccc(Cl)cc45)C3)sc2c1 [4aj, N1-(2-(6-chloro-1,3,4,9-tetrahydro-2H-pyrido[3,4-b]indol-2-yl)-4-(trifluoromethyl)benzo[d]thiazol-6-yl)ethane-1,2-diamine hydrochloride], the “antibacterial activity, MIC (in words)” value [5] was “excellent MICs”.
With Clc1ccc2[nH]c3c(c2c1)CCN(c1nc2ccccc2s1)C3 [4b, 2-(1,3-Benzothiazol-2-yl)-6-chloro-2,3,4,9-tetrahydro-1H-pyrido[3,4-b]indole] the “RMA activity (in words)” value [8] was “no RMA activity”.
In the case of Cc1ccc2nc(N3CCc4c([nH]c5ccc(Cl)cc45)C3)sc2c1 [4c, 6-Chloro-2-(6-methyl-1,3-benzothiazol-2-yl)-2,3,4,9-tetrahydro-1H-pyrido[3,4-b]indole], the “RMA activity (in words)” value [8] is reported as “no RMA activity”.
In the case of Clc1ccc2[nH]c3c(c2c1)CCN(c1nc2ncccc2s1)C3 [4d, 6-Chloro-2-([1,3]thiazolo[4,5-b]pyridin-2-yl)-2,3,4,9-tetrahydro-1H-pyrido[3,4-b]indole], the “RMA activity (in words)” value [8] is reported as “abolished”.
FC(F)(F)c1cnc2nc(N3CCc4c([nH]c5ccc(Cl)cc45)C3)sc2c1 [4e, 6-Chloro-2-[6-(trifluoromethyl)[1,3]thiazolo[4,5-b]pyridin-2-yl]-2,3,4,9-tetrahydro-1H-pyrido[3,4-b]indole] was tested, and the “RMA activity (in words)” value [8] was “abolished”.
In the case of CCOC(=O)C1c2[nH]c3ccc(Cl)cc3c2CCN1c1nc2ccc(Cl)cc2s1 (stereo not shown) [4l, Ethyl 6-chloro-2-(6-chloro-1,3-benzothiazol-2-yl)-2,3,4,9-tetrahydro-1H-pyrido[3,4-b]indole-1-carboxylate], the “RMA activity (in words)” value [8] is reported as “abolished”.
For COC(=O)C1Cc2c([nH]c3ccc(Cl)cc23)CN1c1nc2ccc(Cl)cc2s1 (stereo not shown) [4m, Methyl 6-chloro-2-(6-chloro-1,3-benzothiazol-2-yl)-2,3,4,9-tetrahydro-1H-pyrido[3,4-b]indole-3-carboxylate], the “RMA activity (in words)” value [8] was “abolished” and the MIC [5] was greater than 64 µg/mL.
In the case of CCn1c2c(c3cc(Cl)ccc31)CCN(c1nc3ccc(Cl)cc3s1)C2 [4o, 6-Chloro-2-(6-chloro-1,3-benzothiazol-2-yl)-9-ethyl-2,3,4,9-tetrahydro-1H-pyrido[3,4-b]indole], the “RMA activity (in words)” value [8] is reported as “abolished”.
For Clc1ccc2[nH]c3c(c2c1)CCN(c1nc2ccc(Br)cc2s1)C3 [4p, 2-(6-Bromo-1,3-benzothiazol-2-yl)-6-chloro-2,3,4,9-tetrahydro-1H-pyrido[3,4-b]indole], the “RMA activity (in words)” value [8] was “retained the RMA activity”.
FC(F)(F)Oc1ccc2nc(N3CCc4c([nH]c5ccc(Cl)cc45)C3)sc2c1 [4t, 6-Chloro-2-[6-(trifluoromethoxy)-1,3-benzothiazol-2-yl]-2,3,4,9-tetrahydro-1H-pyrido[3,4-b]indole] was tested, and the “RMA activity (in words)” value [8] was “lost the RMA activity completely”.
For Clc1ccc2[nH]c3c(c2c1)CCN(c1nc2cccc(Cl)c2s1)C3 [4u, 6-Chloro-2-(7-chloro-1,3-benzothiazol-2-yl)-2,3,4,9-tetrahydro-1H-pyrido[3,4-b]indole], the “RMA activity (in words)” value [8] was “reduced RMA activity”.
Clc1ccc2sc(N3CCc4c([nH]c5ccc(Cl)cc45)C3)nc2c1 [4v, 6-Chloro-2-(5-chloro-1,3-benzothiazol-2-yl)-2,3,4,9-tetrahydro-1H-pyrido[3,4-b]indole] was tested, and the “RMA activity (in words)” value [8] was “no RMA activity”.
With Clc1ccc2[nH]c3c(c2c1)CCN(c1nc2c(Cl)cccc2s1)C3 [4w, 6-Chloro-2-(4-chloro-1,3-benzothiazol-2-yl)-2,3,4,9-tetrahydro-1H-pyrido[3,4-b]indole] the “RMA activity (in words)” value [8] was “maintained similar RMA activity”.
For Clc1cc(Cl)c2nc(N3CCc4c([nH]c5ccc(Cl)cc45)C3)sc2c1 [4x, 6-Chloro-2-(4,6-dichloro-1,3-benzothiazol-2-yl)-2,3,4,9-tetrahydro-1H-pyrido[3,4-b]indole], the “antibacterial activity, MIC (in words)” value [5] was “excellent MICs”.
In the case of Clc1ccc2[nH]c3c(c2c1)CCN(c1nc2c(Cl)c(Cl)c(Cl)cc2s1)C3 [4y, 6-Chloro-2-(4,5,6-trichloro-1,3-benzothiazol-2-yl)-2,3,4,9-tetrahydro-1H-pyrido[3,4-b]indole], the “antibacterial activity, MIC (in words)” value [5] is reported as “excellent MICs”.
Cc1nnc(SCC2=C(C(=O)O)N3C(=O)[C@@H](NC(=O)Cn4cnnn4)[C@H]3SC2)s1 [Cefazolin, reference compound] was tested, and the MIC [5, 9] was 256 µg/mL (≈ 563 µM).
Work on CO/N=C(\C(=O)N[C@@H]1C(=O)N2C(C(=O)O)=C(COC(N)=O)CS[C@H]12)c1ccco1 [Cefuroxime, reference compound] yielded an MIC [5] of 256 µg/mL (≈ 603 µM) and an MIC [5, 9] of 128 µg/mL (≈ 302 µM).
For O=C(O)C1CN(c2nc3ccc(Cl)cc3s2)Cc2[nH]c3ccc(Cl)cc3c21 (stereo not shown) [compound 8, 6-Chloro-2-(6-chlorobenzo[d]thiazol-2-yl)-2,3,4,9-tetrahydro-1H-pyrido[3,4-b]indole-4-carboxylic acid], the “RMA activity (in words)” value [8] was “significantly decreased or abolished”.
CN(C)C(=O)C1CN(c2nc3ccc(Cl)cc3s2)Cc2[nH]c3ccc(Cl)cc3c21 (stereo not shown) [compound 9, 6-Chloro-2-(6-chlorobenzo[d]thiazol-2-yl)-N,N-dimethyl-2,3,4,9-tetrahydro-1H-pyrido[3,4-b]indole-4-carboxamide] was tested, and the “RMA activity (in words)” value [8] was “significantly decreased or abolished”.
